Measured values pooled from the literature.
Protocols differ between the studies behind these lines.
Cell line: NCI-H460
Read-out: cell growth or viability

| Structure (SMILES) | technique | time | endpoint | value |
| --- | --- | --- | --- | --- |
| CN1C[C@H](C(=O)N[C@]2(C)O[C@@]3(O)[C@@H]4CCCN4C(=O)[C@H](Cc4ccccc4)N3C2=O)C=C2c3cccc4[nH]cc(c34)C[C@H]21 | MTT | 72 h | EC50 | ~25 µM |
| C=C(C)[C@@H]1CC[C@]2(CO)CC[C@]3(C)[C@H](CC[C@@H]4[C@@]5(C)CC[C@H](O)C(C)(C)[C@@H]5CC[C@]43C)[C@@H]12 | – | 48 h | IC50 | 11.5 µM |
| Cc1cccc(-n2ncc(Cl)c(Cl)c2=O)c1 | resazurin | 96 h | IC50 | 1.5 µM |
| N.N.[Cl][Pt][Cl] | – | – | IC50 | 19 µM |
| COc1cc([C@@H]2c3cc4c(cc3[C@H](O)[C@H]3COC(=O)[C@H]23)OCO4)cc(OC)c1OC | MTT | 72 h | EC50 | 0.0002 µM |
| N.N.[Cl][Pt][Cl] | – | 24 h | IC50 | 50.5 µM |
| N.N.[Cl][Pt][Cl] | MTT | 72 h | IC50 | 2 µM |
| C1COCCN1.COc1ccc(/C=C\c2cc(I)c(OC)c(I)c2)cc1OP(=O)(O)O | SRB | 48 h | GI50 | 0.033 µg/mL |
